Residue numbers refer to the chain shown, from its start.
What was measured:
Hv1 D174E = molecular target: T1, Hv1 D174E (Homo sapiens, UniProt Q96D96, D174E); experiment: Inside-out patch time course of inhibition, mutant channel; assay type: cell-based
T1 sequence (Q96D96 1-273 D174E): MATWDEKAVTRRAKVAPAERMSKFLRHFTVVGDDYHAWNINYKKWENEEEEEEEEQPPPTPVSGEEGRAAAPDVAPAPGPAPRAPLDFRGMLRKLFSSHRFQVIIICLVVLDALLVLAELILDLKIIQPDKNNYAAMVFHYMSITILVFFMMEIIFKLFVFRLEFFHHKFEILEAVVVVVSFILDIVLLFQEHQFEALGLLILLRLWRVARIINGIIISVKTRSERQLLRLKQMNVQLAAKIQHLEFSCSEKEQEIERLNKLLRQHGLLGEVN
Outline: (§1)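 Xenopus oocytes injected with mutant-channel mRNA 1–3 d earlier, kept at 18°C in ND96. Inside-out patches at 22 ± 1°C in symmetric Mes/TEA solutions, pH 6.0. Held at −40 mV and pulsed to +120 mV at relative depolarization time 0.2 (3 s/15 s). 50 µM perfused into bath. End-pulse current leak- and rundown-corrected. Decay fitted double-exponentially (τfast, τslow, cfast, cslow); washout recovery single-exponentially (τoff).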

Hv1 R211A = experiment: as above; assay type: cell-based, human; conditions: 50 µM
Outline: as §1

Hv1 D112E = molecular target: T2, Hv1 D112E (Homo sapiens, UniProt Q96D96, D112E); experiment: Inside-out patch time course of inhibition, mutant channel; assay type: cell-based; conditions: 50 µM, RDT 0.1
T2 sequence (Q96D96 1-273 D112E): T1 sequence (Q96D96 1-273 D174E) with D112E, E174D
Outline: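 Mutant channel expressed in oocytes. Inside-out patches, pH 6.0 both sides, 22 ± 1°C. Holding −40 mV, depolarizations to +120 mV at relative depolarization time 0.1 (2 s/20 s) to follow slow kinetics, with matched WT comparison. 50 µM perfused into bath. Isochronal end-pulse current, leak- and rundown-corrected. Decay fitted with a double-exponential function for fast and slow components.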

Hv1 E171Q = molecular target: T3, Hv1 E171Q (Homo sapiens, UniProt Q96D96, E171Q); experiment: Inside-out patch time course of inhibition, mutant channel; assay type: cell-based; conditions: 50 µM
T3 sequence (Q96D96 1-273 E171Q): T1 sequence (Q96D96 1-273 D174E) with E171Q, E174D
Outline: as §1

Hv1 F150A = molecular target: T4, Hv1 F150A (Homo sapiens, UniProt Q96D96, F150A); experiment: Inside-out patch time course of inhibition, mutant channel; assay type: cell-based; conditions: 0.1 µM, SEM, n = 5
T4 sequence (Q96D96 1-273 F150A): T1 sequence (Q96D96 1-273 D174E) with F150A, E174D

Hv1 K157Q = molecular target: T5, Hv1 K157Q (Homo sapiens, UniProt Q96D96, K157Q); experiment: Inside-out patch time course of inhibition, mutant channel; assay type: cell-based; conditions: 50 µM
T5 sequence (Q96D96 1-273 K157Q): T1 sequence (Q96D96 1-273 D174E) with K157Q, E174D
Outline: as §1

Hv1 D185A = molecular target: T6, Hv1 D185A (Homo sapiens, UniProt Q96D96, D185A); experiment: as above; assay type: cell-based; conditions: 50 µM
T6 sequence (Q96D96 1-273 D185A): T1 sequence (Q96D96 1-273 D174E) with E174D, D185A
Outline: as §1

Hv1 S181A = experiment: as above; assay type: cell-based, human; conditions: 50 µM
Outline: as §1

Hv1 WT = molecular target: T7, Hv1 WT (Homo sapiens, UniProt Q96D96); experiment: Inside-out patch, pulsed application of inhibitor to the closed channel; assay type: cell-based; conditions: for channel inhibition under pulsed conditions: 100 µM pulses
T7 sequence (Q96D96 1-273): T1 sequence (Q96D96 1-273 D174E) with E174D
Outline: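 WT channel, inside-out oocyte patches, pH 6.0. Test compound (100 µM) applied in 3 s pulses while the membrane was held closed at −40 mV, or at 0 mV or −80 mV. Current read after each pulse with a step to +120 mV. Control pulses of a reference Hv1 inhibitor given first to confirm complete washout between depolarizations.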

Cc1[nH]c(N)nc1CCC(=O)c1cc(F)cc(F)c1 [HIF, 3-(2-amino-5-methyl-1H-imidazol-4-yl)-1-(3,5-difluorophenyl)propan-1-one]
reduction of the extent of inhibition vs WT (Hv1 D174E; 50 µM): 35% | τslow (Hv1 D174E; 50 µM, too slow to be accurately quantified): > 200 s | τoff, recovery from inhibition (Hv1 D174E; after 50 µM, RDT = 0.2): 37 ± 6 s | higher inhibition (decreased steady-state remaining current) vs WT (Hv1 R211A): 15% | reduction in τslow vs WT (Hv1 R211A): 64% | fast component of the inhibition process (Hv1 D112E): eliminated | slow component of the inhibition process (Hv1 D112E): unaffected | reduction of the extent of inhibition vs WT (Hv1 E171Q): 46% | τslow (Hv1 E171Q; too slow to be accurately quantified): > 200 s | ratio between the peak current and the current at the end of the depolarization step in the presence of the inhibitor (Hv1 F150A): 2.5 ± 0.5 | reduction of the extent of inhibition vs WT (Hv1 K157Q): 46% | τslow (Hv1 K157Q): > 200 s | effect of mutation on extent or time course of inhibition (Hv1 D185A): did not appreciably affect | higher inhibition vs WT (Hv1 S181A): 7% | reduction in τslow vs WT (Hv1 S181A): 26% | τ of current decay under pulsed application (Hv1 WT; 100 μM for 3 s pulses, membrane at −40 mV during application, single-exponential): 46 ± 4 s | channel inhibition under pulsed conditions (Hv1 WT; membrane held at 0 mV): 55 ± 3% | channel inhibition under pulsed conditions (Hv1 WT; membrane held at −80 mV): 33 ± 4%

From PMC8263925 (The Journal of General Physiology, 2021)
